Here are results for 1 compound from ChEMBL document CHEMBL1136094, “Novel, potent and selective cyclin D1/CDK4 inhibitors: indolo[6,7-a]pyrrolo[3,4-c]carbazoles” (Bioorg Med Chem Lett, 2003).

For the experiment, the target named is Tyrosine-protein kinase Lck (Homo sapiens) (UniProt P06239). The experiment is described as follows: Inhibition of p56 Lck tyrosine kinase at 500 nM. On the set-up: scale not given: the % may be the effect or the level left. In a few lines: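 Panel of 39 kinases, each tested at 100 and 500 nM inhibitor. […] Activity is expressed as % of control and is the mean of duplicate assays.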
Sequence of Tyrosine-protein kinase Lck (Homo sapiens) (P06239 2-509 limits assumed): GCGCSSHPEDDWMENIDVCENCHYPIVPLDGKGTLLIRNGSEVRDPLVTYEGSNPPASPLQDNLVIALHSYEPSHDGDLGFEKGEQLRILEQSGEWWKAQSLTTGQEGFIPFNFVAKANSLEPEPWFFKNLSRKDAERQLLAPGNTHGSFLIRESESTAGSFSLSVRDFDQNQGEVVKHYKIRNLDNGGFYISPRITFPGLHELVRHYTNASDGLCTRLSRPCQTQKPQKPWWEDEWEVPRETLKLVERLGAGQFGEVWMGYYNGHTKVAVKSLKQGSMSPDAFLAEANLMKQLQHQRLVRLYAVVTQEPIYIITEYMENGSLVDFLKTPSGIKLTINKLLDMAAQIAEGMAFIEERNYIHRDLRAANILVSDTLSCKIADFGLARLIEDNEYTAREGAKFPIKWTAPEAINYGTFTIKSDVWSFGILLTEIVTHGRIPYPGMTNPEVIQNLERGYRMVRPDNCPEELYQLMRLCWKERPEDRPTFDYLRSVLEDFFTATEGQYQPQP

In turn, `Cn1ccc2ccc3c4[nH]c5c(CCCN[C@H]6CC[C@H](O)CC6)cccc5c4c4c(c3c21)C(=O)NC4=O` had a Control of 60%.
